Measured values taken from the EternaBench riboswitch data.

Tested on: MS2 coat protein
Assay: apparent Kd, MS2 coat protein; higher = weaker binding; RNA-MaP array
Outline: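 Apparent Kd values come from the median of binding-curve fits to single clusters. To obtain them, designed RNAs transcribed on an Illumina sequencing chip from sequenced DNA templates were incubated at room temperature with fluorescently labeled MS2 coat protein at 1.5 nM to 3 μM, with or without input ligand, for 0.8–1.5 h at the lowest and 10–20 min at the highest concentrations. Designs measured on fewer than 10 clusters were excluded.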

[1] = designed as: OFF switch for flavin mononucleotide, no ligand
[2] = ligand present: flavin mononucleotide, designed as: OFF switch for flavin mononucleotide
[3] = designed as: ON switch for flavin mononucleotide, no ligand
[4] = ligand present: flavin mononucleotide, designed as: ON switch for flavin mononucleotide
[5] = designed as: ON switch for theophylline, no ligand
[6] = ligand present: theophylline, designed as: ON switch for theophylline

Sequence: GAUCCCACGAAGAAGGUCAGAUUUAGAUUACUUGAAGGAUAUUCACAUGAGGAUCACCCAUGUCCCGGCGCGGACUAGCCGAAU
- apparent Kd [1]: 107 nM
- apparent Kd [2]: 235 nM

Sequence: GAUGGUGUCAAGGAUAUUCCUAGCGGCUCGUUCGAAGAAGGUGAUACAUGAGGAUCACCCAUGUCCCUCCAUUU
- apparent Kd [1]: 18.2 nM
- apparent Kd [2]: 16.9 nM

Sequence: GAUUUUAGUGAAGGAUAUACAAACAACAUGAGGAUCACCCAUGUCUGGAAUGAUCGCAGGGCCCGGUAGAAGGUCAUCAGAAAG
- apparent Kd [1]: 31.1 nM
- apparent Kd [2]: 24 nM

Sequence: GCUCUAAGGGAGAAGGUCAUGUCGCAUCUUAGCGUUCACAUGAGGAUCACCCAUGUUAACUGUGUGAAGGAUAUCCUAGGCUGU
- apparent Kd [3]: 358 nM
- apparent Kd [4]: 125 nM

Sequence: GCUGAACAUGAGGAUCACCCAUGUCCGGAUACCAGCGGACCUCAUCGCCCUUGGCAGCCGAACCAACAGCUUGUGGUGUUCACUC
- apparent Kd [5]: 35.4 nM
- apparent Kd [6]: 49.9 nM

Sequence: GGAUACAGGAUAGGAUAUUCUGGGCCUUACAUGAGGAUCACCCAUGUGGAUUUUAUAUAUAGCCGGAAGAAGGAUCAACAGGUG
- apparent Kd [1]: 11.8 nM
- apparent Kd [2]: 9.21 nM

Sequence: GGCCUCACAUGAGGAUCACCCAUGUUACUACUUGUUCGAUUGGAGGAUAUCUCUAGAAUUUACUGAGAGAAGGCCAAUAUGGGA
- apparent Kd [1]: 236 nM
- apparent Kd [2]: 191 nM

Sequence: GGGUUAAAGCAGAAGGGUUACGGACAAAAUUAAACAGGAUAUGCCGUAAUACAUGAGGAUCACCCAUGUCAUACGUCAUCAGGG
- apparent Kd [3]: 18.9 nM
- apparent Kd [4]: 16 nM

Sequence: GUAAGACAAGGCAAGGAUAUGCCCUAAUGGACAUGAGGAUCACCCAUGUGGUUGCAUAAUCAAAAGCAGAAGGUGCUACAACACGG
- apparent Kd [3]: 48.3 nM
- apparent Kd [4]: 38.8 nM

Sequence: GUACUGCAGUUAGGAUAUACCGGAGGAUUAUACACCUACUAACAUGAGGAUCACCCAUGUCUCUCGUAGAAGGAACAUAUUAGC
- apparent Kd [3]: 20.9 nM
- apparent Kd [4]: 16.5 nM

Sequence: GUAUUGUAAGGAUAUAGUAGGCCAGUACGAAGGCUUGAGCACUAGAAGGUACAUGAGGAUCACCCAUGUGGUGG
- apparent Kd [1]: 401 nM
- apparent Kd [2]: 146 nM

Sequence: GUCCUUAUAACAUGAGGAUCACCCAUGUAAUUCAAUCUGCGAGAGGAUAUGUCUGAGCAUCCCACACAGAAGGCUCCGGAACAG
- apparent Kd [1]: 22.8 nM
- apparent Kd [2]: 20.1 nM

Sequence: GUCUAAGGCCAAGGAUAUUGCGUACUUGCGGAUGAUAGUAGAAAACAUGAGGAUCACCCAUGUCACAAGAAGGUGGUCCUGGGA
- apparent Kd [1]: 323 nM
- apparent Kd [2]: 176 nM

Sequence: GUGACACAUGAGGAUCACCCAUGUCAGGAUAUAGGUCAGCAAAGUAACCAUGACGAGACUAGAAGGGACGCGUG
- apparent Kd [1]: 30.5 nM
- apparent Kd [2]: 22.5 nM

Sequence: GUGAGACAUGAGGAUCACCCAUGUUAGGAUAUUAAACUGGUUUAGUCUGUGACCGACGUAAGAAGGAACUUGAU
- apparent Kd [1]: 13.1 nM
- apparent Kd [2]: 11.7 nM

Sequence: GUGCCAAAAGAGGAUAUAUUGACGAUGAUUCGCAUAGAAGGCUUUACAUGAGGAUCACCCAUGUGGGAGUGAUC
- apparent Kd [1]: 614 nM
- apparent Kd [2]: 184 nM

Sequence: GUGGCACUCCUAGGAUAUUCACCUUGCGUAGAAAGACAUGAGGAUCACCCAUGUGUCUCUUAUUUGAAGAAGGAGGAACCUCGG
- apparent Kd [3]: 12.7 nM
- apparent Kd [4]: 13 nM

Sequence: GUGGCUUCGGUGAGGAUAUGUCCGAUAAAACUGAGACAGAAGGCACAUGAGGAUCACCCAUGUAGCGUUGAUUC
- apparent Kd [1]: 17.5 nM
- apparent Kd [2]: 44.5 nM

Sequence: GUGUCUUGGGAGGAUAUCCACUUCACGUCAUAUGGAGAAGGCCCGACAUGAGGAUCACCCAUGUGGUAACUGGC
- apparent Kd [1]: 25.7 nM
- apparent Kd [2]: 28.7 nM

Sequence: GUGUUAUAUCCGUAACAUGAGGAUCACCCAUGUGUGAGAUCGAAGGAUAUCUGUCUGAGCUCAAAAGAGAAGGUCGAUACAAUG
- apparent Kd [1]: 57.6 nM
- apparent Kd [2]: 44.9 nM

Sequence: GUUCGCUGAGGAUAUACAUGAGGAUCACCCAUGUUCAAGUCUCGUGACUGUUCCCAGCGUAGAAGGCAGCGGUG
- apparent Kd [1]: 7.62 nM
- apparent Kd [2]: 8.85 nM

Sequence: GUUGCACAUGAGGAUCACCCAUGUUUGGAUACCAGUCUCUGUAAUGACCCUUGGCAGCCACCAUAGACGCUUGAGUAGAGCCUGA
- apparent Kd [5]: 15 nM
- apparent Kd [6]: 16 nM

Sequence: UAAAGGUUCCAGAAGGCCACGACUCGAUCCUGUGGAGGAUAUGGGACAUGAGGAUCACCCAUGUCUGGUGGAUUACAUCCCACA
- apparent Kd [3]: 20.4 nM
- apparent Kd [4]: 32.2 nM

Sequence: UAAAUUGAAGGAUAUACAUGAGGAUCACCCAUGUAAGAAAUACAUGAAAAUAACAACAGUAGAAGGUCAAAACU
- apparent Kd [1]: 15.9 nM
- apparent Kd [2]: 12.7 nM

Sequence: UAAGUGCUCACAUGAGGAUCACCCAUGUAUUUACUUAUGAGGAGAAGGAUCAAGGAGCAGCGGUGAUAGGAUAUCCUAAUAGAA
- apparent Kd [3]: 33 nM
- apparent Kd [4]: 23.6 nM

Sequence: UAAUUCACUAUUCACGGUCCGAUGUUCGAUACCAGAUCAUUUCGAAUCCCUUGGCAGCGAUUAACAUGAGGAUCACCCAUGUAAC
- apparent Kd (designed as: OFF switch for theophylline, no ligand): 32.2 nM
- apparent Kd (ligand present: theophylline, designed as: OFF switch for theophylline): 83.9 nM

Sequence: UACAUACAUGAGGAUCACCCAUGUUGCGAUACCAGCGAAAGAGACCGCCCUUGGCAGCGCUCAUUUAGUUCCAUUCUUGAUCGAA
- apparent Kd [5]: 14.3 nM
- apparent Kd [6]: 25.1 nM
